Data set [1] deals with Pyruvate kinase PKLR (Homo sapiens) (UniProt P30613). Briefly: Activation of PKR assessed as pyruvate formation by fluorescent pyruvate kinase-lactate dehydrogenase coupled assay relative to control. Also noted: concentration or dose not given beside the values.
Data set [2] can be described thus: Kinetic solubility by quantitative nitrogen detection assay. The class given is physicochemical. In outline:
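Kinetic solubility was determined by quantitative nitrogen detection in three separate experiments.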

Data set [3] concerns the target T1, Pyruvate kinase PKM (Homo sapiens, UniProt P14618). Briefly: Activation of PKM1 assessed as pyruvate formation by fluorescent pyruvate kinase-lactate dehydrogenase coupled assay.
Target sequence in this assay (P14618 2-531 limits assumed): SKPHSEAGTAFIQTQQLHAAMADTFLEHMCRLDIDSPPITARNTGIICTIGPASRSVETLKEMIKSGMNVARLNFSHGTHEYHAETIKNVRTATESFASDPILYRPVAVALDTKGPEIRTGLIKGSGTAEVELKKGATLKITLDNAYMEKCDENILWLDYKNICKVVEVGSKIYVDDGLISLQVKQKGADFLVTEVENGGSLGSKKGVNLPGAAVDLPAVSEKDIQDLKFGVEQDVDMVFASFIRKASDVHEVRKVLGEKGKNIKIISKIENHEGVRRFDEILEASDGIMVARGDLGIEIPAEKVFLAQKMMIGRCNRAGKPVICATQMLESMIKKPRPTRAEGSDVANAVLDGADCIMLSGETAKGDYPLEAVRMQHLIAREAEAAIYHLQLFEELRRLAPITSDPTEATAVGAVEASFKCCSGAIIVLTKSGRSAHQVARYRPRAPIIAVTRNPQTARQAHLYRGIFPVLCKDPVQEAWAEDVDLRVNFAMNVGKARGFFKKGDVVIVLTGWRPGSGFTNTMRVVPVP
Data set [4] concerns the target T1, Pyruvate kinase PKM. Briefly: Activation of PKM2 assessed as ATP product formation at 57 uM by luminescent pyruvate kinase-luciferase coupled assay relative to fructose-1,6-bis-phosphate. In outline:
(§1)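 Recombinant human PKM2 (0.1 nM final) in 50 mM imidazole pH 7.2, 50 mM KCl, 7 mM MgCl2, 0.01% Tween 20, 0.05% BSA; 0.1 mM ADP, 0.5 mM PEP; 1 h at r.t., then Kinase-Glo luciferase read of ATP formed. Activation % = (c−n)/(n−i)×100 against DMSO and no-enzyme controls; 100% ≈ 2-fold over basal signal. Max response taken at 57 μM; three separate experiments.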
Target sequence in this assay (P14618 2-531 limits assumed): as above

For data set [5], the target named is T1, Pyruvate kinase PKM. As to the kind of experiment: Activation of PKM1 assessed as ATP product formation by luminescent pyruvate kinase-luciferase coupled assay. In a few lines:
(§2)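 Luciferase-coupled ATP production assay run as for PKM2: imidazole pH 7.2 buffer with KCl, MgCl2, Tween 20 and BSA, 0.1 mM ADP, 0.5 mM PEP, 1 h at r.t., Kinase-Glo luminescence. Enzyme final concentrations were PKM1 1 nM, PKL 0.1 nM, PKR 0.1 nM. % activation normalized to DMSO (neutral) and no-enzyme controls.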
Target sequence in this assay (P14618 2-531 limits assumed): as above

Data set [6] has as its target Pyruvate kinase PKLR (Homo sapiens) (UniProt P30613). As to the kind of experiment: Activation of PKL assessed as pyruvate formation by fluorescent pyruvate kinase-lactate dehydrogenase coupled assay relative to control. Set-up: concentration or dose not given beside the values.
For data set [7] the target is unchanged. As to the kind of experiment: Activation of PKL assessed as ATP product formation by luminescent pyruvate kinase-luciferase coupled assay relative to control. Set-up: concentration or dose not given beside the values. In a few lines:
as §2

Data set [8] has the same target. As to the kind of experiment: Activation of PKR assessed as ATP product formation by luminescent pyruvate kinase-luciferase coupled assay relative to control. Set-up: concentration or dose not given beside the values. In a few lines: as §2
Data set [9] deals with T1, Pyruvate kinase PKM. As to the kind of experiment: Activation of PKM2 assessed as ATP product formation by luminescent pyruvate kinase-luciferase coupled assay. The note with it: read-out: AC50. In outline: as §1
Target sequence in this assay (P14618 whole entry): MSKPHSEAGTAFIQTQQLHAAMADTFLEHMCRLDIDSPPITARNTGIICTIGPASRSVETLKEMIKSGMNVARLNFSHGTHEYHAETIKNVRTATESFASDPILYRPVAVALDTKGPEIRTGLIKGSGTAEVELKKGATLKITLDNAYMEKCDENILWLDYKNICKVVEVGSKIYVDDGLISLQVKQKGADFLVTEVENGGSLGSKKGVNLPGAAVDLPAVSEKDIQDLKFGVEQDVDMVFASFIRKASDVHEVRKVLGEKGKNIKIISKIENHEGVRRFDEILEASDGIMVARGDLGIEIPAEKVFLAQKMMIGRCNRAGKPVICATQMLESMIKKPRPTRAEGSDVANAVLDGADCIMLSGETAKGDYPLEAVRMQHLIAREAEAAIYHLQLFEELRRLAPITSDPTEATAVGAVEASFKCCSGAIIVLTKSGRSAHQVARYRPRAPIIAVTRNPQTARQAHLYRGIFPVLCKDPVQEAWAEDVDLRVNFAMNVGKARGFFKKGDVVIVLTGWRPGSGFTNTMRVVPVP
For data set [10], the target named is T1, Pyruvate kinase PKM. As to the kind of experiment: Activation of PKM2 assessed as pyruvate formation by fluorescent pyruvate kinase-lactate dehydrogenase coupled assay. In a few lines: (§3)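 Kinetic PK–LDH coupled read: 10 nM hPK-M2 with 1 μM LDH in 50 mM Tris-Cl pH 8.0, 200 mM KCl, 15 mM MgCl2, 0.1 mM PEP, 4.0 mM ADP, 0.2 mM NADH. NADH fluorescence decrease was read at 30 s intervals over 3–6 min.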
Target sequence in this assay (P14618 whole entry): as above

Data set [11] deals with T1, Pyruvate kinase PKM. As to the kind of experiment: Activation of PKM2 in presence of excess of phosphoenolpyruvate level.
Target sequence in this assay (P14618 2-531 limits assumed): as the sequence (P14618 2-531 limits assumed) above
The target in data set [12] is T1, Pyruvate kinase PKM. As to the kind of experiment: Activation of PKM2 assessed as pyruvate formation by fluorescent pyruvate kinase-lactate dehydrogenase coupled assay relative to fructose-1,6-bis-phosphate. In a few lines: as §3
Target sequence in this assay (P14618 2-531 limits assumed): as above
Data set [13] has as its target T1, Pyruvate kinase PKM. Briefly: Activation of PKM2 assessed as effect on Km for ADP relative to untreated control. In a few lines: (§4)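 Steady-state kinetics were measured by the PK–LDH coupled assay at about 22 °C with 10 nM PKM2, 200 mM KCl and 15 mM MgCl2. One substrate (PEP or ADP) was varied with the other held at 4.0 mM, with or without activator. Fluorescence was converted to pmol NADH by a standard curve; initial rates (pmol/min) were fit for KM.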
Target sequence in this assay (P14618 2-531 limits assumed): as above

Data set [14] has as its target T1, Pyruvate kinase PKM. As to the kind of experiment: Activation of PKM2 assessed as reduction of Km for phosphoenolpyruvate relative to untreated control. In a few lines: as §4

A word on the kinetic solubility: it is solubility judged after dilution from a stock solution rather than from solid. As a reminder, the AC50 is the midpoint of the concentration-response curve, whichever way the signal moves.

≈ marks a conversion by molar mass, not a printed value. Calls of active or inactive are those of the source.

Chain of Pyruvate kinase PKLR (Homo sapiens) (P30613 whole entry, looked up): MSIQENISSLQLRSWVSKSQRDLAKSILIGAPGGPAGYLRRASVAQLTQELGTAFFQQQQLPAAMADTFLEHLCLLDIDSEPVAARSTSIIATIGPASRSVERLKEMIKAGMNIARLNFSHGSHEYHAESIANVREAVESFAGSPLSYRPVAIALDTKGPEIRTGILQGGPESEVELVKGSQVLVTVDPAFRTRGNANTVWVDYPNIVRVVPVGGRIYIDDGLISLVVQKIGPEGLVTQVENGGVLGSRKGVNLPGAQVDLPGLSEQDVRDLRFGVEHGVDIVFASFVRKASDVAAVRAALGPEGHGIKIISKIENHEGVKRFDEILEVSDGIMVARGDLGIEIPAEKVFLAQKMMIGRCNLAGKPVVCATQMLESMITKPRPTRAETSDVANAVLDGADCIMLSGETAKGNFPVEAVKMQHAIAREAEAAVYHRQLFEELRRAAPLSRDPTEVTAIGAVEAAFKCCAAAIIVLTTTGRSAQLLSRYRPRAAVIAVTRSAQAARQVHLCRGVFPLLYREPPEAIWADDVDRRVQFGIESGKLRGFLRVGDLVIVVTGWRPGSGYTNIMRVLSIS

As for `Nc1cccc(S(=O)(=O)N2CCCN(S(=O)(=O)c3ccc4c(c3)OCCO4)CC2)c1`, the Activity was under 30% in data set [1]; 81.7% on Pyruvate kinase PKM [4]; under 30% in data set [6]; under 30% in data set [7]; under 30% in data set [8]. The same compound came in with a solubility (kinetic) in data set [2] of 51.2 µM (≈ 23.2 µg/mL). The result at Pyruvate kinase PKM [3] and on Pyruvate kinase PKM [5] was inactive.

With `Nc1cccc(S(=O)(=O)N2CCN(S(=O)(=O)c3c(F)cccc3F)CC2)c1`, the Activity in [1] was under 30%; on Pyruvate kinase PKM [4], 84.4%; in data set [6] it was under 30%; in data set [7], under 30%; in data set [8] it was under 30%. For the same compound, the kinetic solubility in data set [2] is 5.7 µM (≈ 2.38 µg/mL). Moreover, the outcome at Pyruvate kinase PKM [3] and at Pyruvate kinase PKM [5] was inactive. For the same compound, the AC50 at Pyruvate kinase PKM [9] is 99 nM.

As to `COc1cc(F)c(S(=O)(=O)N2CCN(S(=O)(=O)c3cccc(N)c3)CC2)c(F)c1`, the Activity in data set [1] was under 30%; on Pyruvate kinase PKM [4], 90.5%; in [6], under 30%; in [7], under 30%; in [8], under 30%. In [2], this compound yielded a solubility (kinetic) of under 0.7 µM. In addition, the result on Pyruvate kinase PKM [3] and at Pyruvate kinase PKM [5] was inactive. The AC50 on Pyruvate kinase PKM [9] is 26 nM.

For the compound `O=S(=O)(c1ccc2c(c1)OCCO2)N1CCN(S(=O)(=O)c2c(F)cccc2F)CC1`, the Activity in data set [1] was under 30%; at Pyruvate kinase PKM [4], 94.4%; in data set [6], under 30%; in [7], under 30%; in data set [8], under 30%. This compound also returned a solubility (kinetic) in [2] of under 1.1 µM. Also, the result at Pyruvate kinase PKM [3] and on Pyruvate kinase PKM [5] was inactive.

Turning to `COc1ccc(S(=O)(=O)N2CCN(S(=O)(=O)c3ccc4c(c3)OCCO4)CC2)cc1`, the Activity in data set [1] was under 30%; on Pyruvate kinase PKM [4], 92.2%; on Pyruvate kinase PKM [12], 150%; in data set [6] it was under 30%; in [7] it was under 30%; in data set [8] it was under 30%. For the same compound, on Pyruvate kinase PKM [10], the AC50 came to 750 nM. Moreover, the outcome at Pyruvate kinase PKM [3], at Pyruvate kinase PKM [11], at Pyruvate kinase PKM [13] and on Pyruvate kinase PKM [5] was inactive. The fold change (FC) on Pyruvate kinase PKM [14] was found to be 10.

For `O=S(=O)(c1ccc2c(c1)OCCO2)N1CCCN(S(=O)(=O)c2c(F)cccc2F)CC1`, the Activity was under 30% in data set [1]; 120% at Pyruvate kinase PKM [4]; under 30% in data set [6]; under 30% in [7]; under 30% in [8]. Further, the kinetic solubility in data set [2] turned out to be 5.6 µM (≈ 2.66 µg/mL). Besides, the result at Pyruvate kinase PKM [3] and at Pyruvate kinase PKM [5] was inactive.

As for `O=P(O)(O)OC[C@H]1O[C@@](O)(COP(=O)(O)O)[C@@H](O)[C@@H]1O`, at Pyruvate kinase PKM [11], the outcome was inactive.

`Nc1cccc(S(=O)(=O)N2CCN(S(=O)(=O)c3ccc4c(c3)OCCO4)CC2)c1`: the Activity in [1] was under 30%; on Pyruvate kinase PKM [4], 83.7%; in data set [6] it was under 30%; in data set [7] it was under 30%; in data set [8], under 30%. In addition, the kinetic solubility in [2] worked out at 7.3 µM (≈ 3.21 µg/mL). Also, the result on Pyruvate kinase PKM [3] and on Pyruvate kinase PKM [5] was inactive. In addition, the AC50 on Pyruvate kinase PKM [9] was found to be 43 nM.

In the case of `COc1cc(F)c(S(=O)(=O)N2CCCN(S(=O)(=O)c3cccc(N)c3)CC2)c(F)c1`, the Activity is under 30% in [1]; 92.5% on Pyruvate kinase PKM [4]; under 30% in data set [6]; under 30% in data set [7]; under 30% in data set [8]. For the same compound, the kinetic solubility in [2] was found to be 26.3 µM (≈ 12.1 µg/mL). Moreover, the result at Pyruvate kinase PKM [3] and on Pyruvate kinase PKM [5] was inactive. Also, the AC50 at Pyruvate kinase PKM [9] worked out at 223 nM.

For the origin of these results see ChEMBL document CHEMBL1156261, “Evaluation of substituted N,N'-diarylsulfonamides as activators of the tumor cell specific M2 isoform of pyruvate kinase” (J Med Chem, 2010).
